These results are taken from PMC3988618 (Messenger (Los Angeles, Calif. : Print), 2012).

The target of assay [1] is InsP3R. The conditions noted are these: ref Vandeput, 2007; cited from earlier work.
The target of a further assay is type 1 InsP3R (InsP3R1) (Mus musculus, UniProt P11881). Kind of assay: Inhibition of Ins. Format: cell-based. As to conditions: for IC50: read-out: Ins P3R antagonism IC50 (inhibition of Ins(1,4,5)P3-induced Ca2+ release), permeabilized L15 fibroblasts overexpressing InsP3R1, Ca2+ release induced by 250 nM Ins(1,4,5)P3. A digest of the protocol:
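Mouse InsP3R1-overexpressing L15 fibroblasts, confluent (days 6–8), saponin-permeabilized (40 μg ml−1, 10 min); stores loaded 45 min with 150 nM free 45Ca2+, ATP, NaN3, pH 6.8; 30 °C. Efflux with 1 mM EGTA plus 10 μM thapsigargin, sampled every 2 min; Ins(1,4,5)P3 given 2 min, compound 6 min around it. Release taken as fractional loss over basal leak; Hill fits; 3–4 experiments in duplicate.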

Assay [2] has as its target T1, human type I Ins(1,4,5)P3 5-phosphatase (Homo sapiens, UniProt Q14642).
T1 sequence (Q14642 1-412): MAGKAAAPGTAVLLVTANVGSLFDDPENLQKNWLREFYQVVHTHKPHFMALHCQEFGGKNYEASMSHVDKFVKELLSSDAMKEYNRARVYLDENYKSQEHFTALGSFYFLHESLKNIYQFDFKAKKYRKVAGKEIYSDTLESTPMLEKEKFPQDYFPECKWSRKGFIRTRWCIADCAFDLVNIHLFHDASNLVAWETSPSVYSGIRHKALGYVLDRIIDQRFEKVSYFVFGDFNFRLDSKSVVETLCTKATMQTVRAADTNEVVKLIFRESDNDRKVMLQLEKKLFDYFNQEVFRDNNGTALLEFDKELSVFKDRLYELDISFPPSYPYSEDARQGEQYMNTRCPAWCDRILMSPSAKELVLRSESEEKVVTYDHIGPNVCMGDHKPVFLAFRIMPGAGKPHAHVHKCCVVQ
Kind of assay: Ins. It counts as biochemical. The conditions noted are these: ratio of IC50 values. The method, boiled down: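 Recombinant human type I Ins(1,4,5)P3 5-phosphatase; inhibition by test compound read by malachite green phosphate detection with 1.0 μmol Ins(1,4,5)P3 substrate.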

The test system of assay [3] is InsP3R. The conditions noted are these: bovine adrenal cortex microsomes; ref Poitras, 1993; cited from earlier work.

type 1 InsP3R (InsP3R1), sequence (P11881 whole entry): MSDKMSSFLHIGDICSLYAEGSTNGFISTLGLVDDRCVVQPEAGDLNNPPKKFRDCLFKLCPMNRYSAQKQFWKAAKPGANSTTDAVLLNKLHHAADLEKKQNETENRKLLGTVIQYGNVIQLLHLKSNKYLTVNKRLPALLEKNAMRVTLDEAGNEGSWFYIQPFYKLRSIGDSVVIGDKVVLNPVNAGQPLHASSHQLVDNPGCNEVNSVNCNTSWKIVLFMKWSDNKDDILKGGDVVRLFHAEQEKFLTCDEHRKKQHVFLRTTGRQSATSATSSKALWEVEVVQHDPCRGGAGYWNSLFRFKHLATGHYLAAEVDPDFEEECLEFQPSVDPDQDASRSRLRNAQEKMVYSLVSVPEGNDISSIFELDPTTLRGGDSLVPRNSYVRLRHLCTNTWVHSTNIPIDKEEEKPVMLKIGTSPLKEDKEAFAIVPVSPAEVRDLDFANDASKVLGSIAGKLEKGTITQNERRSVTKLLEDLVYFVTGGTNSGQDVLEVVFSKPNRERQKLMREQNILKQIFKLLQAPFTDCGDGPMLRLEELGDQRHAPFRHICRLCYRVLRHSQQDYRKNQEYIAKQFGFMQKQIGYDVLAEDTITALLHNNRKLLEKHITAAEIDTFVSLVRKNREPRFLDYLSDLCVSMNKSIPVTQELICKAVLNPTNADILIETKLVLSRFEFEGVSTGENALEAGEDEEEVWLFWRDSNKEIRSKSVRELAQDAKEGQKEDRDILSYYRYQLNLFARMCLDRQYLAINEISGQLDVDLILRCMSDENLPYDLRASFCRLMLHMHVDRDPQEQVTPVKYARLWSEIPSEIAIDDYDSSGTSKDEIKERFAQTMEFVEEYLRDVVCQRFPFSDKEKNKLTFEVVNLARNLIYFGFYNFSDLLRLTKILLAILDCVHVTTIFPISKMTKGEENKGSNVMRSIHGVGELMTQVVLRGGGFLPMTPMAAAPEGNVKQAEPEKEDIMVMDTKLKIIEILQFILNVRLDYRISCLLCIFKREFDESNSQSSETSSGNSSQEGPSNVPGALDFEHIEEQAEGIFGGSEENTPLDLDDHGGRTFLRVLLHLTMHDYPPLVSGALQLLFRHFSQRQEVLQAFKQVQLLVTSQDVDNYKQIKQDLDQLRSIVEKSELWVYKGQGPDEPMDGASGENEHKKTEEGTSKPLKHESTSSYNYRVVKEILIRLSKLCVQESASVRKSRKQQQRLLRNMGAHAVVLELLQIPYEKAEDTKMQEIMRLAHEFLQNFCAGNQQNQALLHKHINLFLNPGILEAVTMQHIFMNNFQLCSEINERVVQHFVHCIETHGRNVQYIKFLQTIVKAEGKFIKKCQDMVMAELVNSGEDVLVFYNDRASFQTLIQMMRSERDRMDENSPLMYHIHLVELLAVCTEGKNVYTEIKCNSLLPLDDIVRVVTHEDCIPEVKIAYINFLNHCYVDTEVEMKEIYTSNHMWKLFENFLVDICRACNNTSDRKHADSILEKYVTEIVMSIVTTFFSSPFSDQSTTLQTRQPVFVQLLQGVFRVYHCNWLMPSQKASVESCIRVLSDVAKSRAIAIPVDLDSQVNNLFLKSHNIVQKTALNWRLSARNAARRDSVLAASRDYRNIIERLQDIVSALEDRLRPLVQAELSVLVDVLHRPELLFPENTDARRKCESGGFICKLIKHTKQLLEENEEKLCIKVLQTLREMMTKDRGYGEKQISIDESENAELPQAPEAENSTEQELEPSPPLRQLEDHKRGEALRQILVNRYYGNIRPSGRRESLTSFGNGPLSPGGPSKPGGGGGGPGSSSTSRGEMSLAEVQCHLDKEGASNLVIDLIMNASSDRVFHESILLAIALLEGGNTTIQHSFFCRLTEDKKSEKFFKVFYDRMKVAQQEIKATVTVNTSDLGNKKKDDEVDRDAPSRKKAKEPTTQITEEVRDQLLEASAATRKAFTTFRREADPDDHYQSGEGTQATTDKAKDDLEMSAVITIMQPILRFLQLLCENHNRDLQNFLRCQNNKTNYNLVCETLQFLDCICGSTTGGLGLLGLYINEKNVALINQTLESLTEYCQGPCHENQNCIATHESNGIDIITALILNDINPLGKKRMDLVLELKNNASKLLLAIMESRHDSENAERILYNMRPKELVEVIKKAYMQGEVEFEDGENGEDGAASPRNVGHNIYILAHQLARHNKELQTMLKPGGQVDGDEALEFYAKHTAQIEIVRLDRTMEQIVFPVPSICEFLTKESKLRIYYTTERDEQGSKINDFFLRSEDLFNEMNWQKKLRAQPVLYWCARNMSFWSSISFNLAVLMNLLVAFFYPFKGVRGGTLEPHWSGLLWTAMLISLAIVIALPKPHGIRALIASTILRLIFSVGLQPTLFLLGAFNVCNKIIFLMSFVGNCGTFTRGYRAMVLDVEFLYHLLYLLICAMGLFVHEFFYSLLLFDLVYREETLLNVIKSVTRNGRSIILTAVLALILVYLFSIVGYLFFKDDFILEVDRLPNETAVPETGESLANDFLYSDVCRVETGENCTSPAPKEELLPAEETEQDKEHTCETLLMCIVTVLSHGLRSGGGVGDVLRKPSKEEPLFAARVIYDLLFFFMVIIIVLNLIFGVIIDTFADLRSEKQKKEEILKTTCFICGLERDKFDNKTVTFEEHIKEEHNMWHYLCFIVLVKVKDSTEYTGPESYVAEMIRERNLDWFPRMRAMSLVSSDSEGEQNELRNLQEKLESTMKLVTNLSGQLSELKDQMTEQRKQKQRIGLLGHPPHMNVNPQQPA

Broadly, the IC50 is the concentration that inhibits the measured activity by half. As to `O=P(O)(O)Oc1cc(OP(=O)(O)O)cc(-c2c(OP(=O)(O)O)cc(OP(=O)(O)O)cc2OP(=O)(O)O)c1` [Compound 4, biphenyl 2,3′,4,5′,6-pentakisphosphate, reference compound], the “IC50 as Ins(1,4,5)P3 receptor antagonist” value at InsP3R [1] is reported as “low micromolar range”. The half-inhibitory concentration (IC50) on type 1 InsP3R (InsP3R1) worked out at 417 nM.
Turning to `O=P(O)(O)Oc1cc(OP(=O)(O)O)c(-c2cc(OP(=O)(O)O)c(OP(=O)(O)O)cc2OP(=O)(O)O)cc1OP(=O)(O)O` [Compound 8, 2,2′,4,4′,5,5′-Biphenylhexakisphosphate], in assay [2], the “5-phosphatase inhibition, fold more potent than (10)” value is not below 20 fold and the “5-phosphatase inhibition, times better than (4)” value is given as approximately 4 times. Moreover, the “Mode of inhibition at the InsP3R” value at type 1 InsP3R (InsP3R1) (200 nM compound at various Ins(1,4,5)P3 concentrations, Lineweaver-Burk plot) was “competitive inhibitor”. Also, the “Effect on Ins(1,4,5)P3-induced Ca2+ release” value at type 1 InsP3R (InsP3R1) (200 nM compound, low (0.1 μM) Ins(1,4,5)P3, not at high (3 μM) Ins(1,4,5)P3) is “strongly inhibited”. Moreover, the IC50 on type 1 InsP3R (InsP3R1) was found to be 187 nM.
For the compound `O=P(O)(O)Oc1ccc(OP(=O)(O)O)c(OP(=O)(O)O)c1` [Compound 2, Benzene 1,2,4-trisphosphate], the “Blocking of [3H]Ins(1,4,5)P3 binding, fold weaker than Ins(1,4,5)P3” value in the assay on InsP3R [3] is given as ~10,000 fold.
As to `O=P(O)(O)O[C@@H]1[C@H](O)[C@H](O)[C@@H](OP(=O)(O)O)[C@H](OP(=O)(O)O)[C@H]1O` [Compound 1, Myo-inositol 1,4,5-trisphosphate, reference compound], on type 1 InsP3R (InsP3R1) (read-out: apparent Kd for Ins(1,4,5)P3 at the receptor, absence of (8), Lineweaver-Burk plot of Ca2+ release), the Kd was found to be 400 nM.
Regarding `O=P(O)(O)Oc1ccc(OCCOc2ccc(OP(=O)(O)O)c(OP(=O)(O)O)c2)cc1OP(=O)(O)O` [Compound 10], at type 1 InsP3R (InsP3R1), the IC50 was more than 5000 nM. Moreover, the “Inhibition of Ca2+ release” value at type 1 InsP3R (InsP3R1) (up to 10 μM compound, 250 nM Ins(1,4,5)P3) is listed as “ineffective”.
`O=P(O)(O)Oc1cc(OP(=O)(O)O)c(OP(=O)(O)O)cc1OCCOc1cc(OP(=O)(O)O)c(OP(=O)(O)O)cc1OP(=O)(O)O` [Compound 9]: the “5-phosphatase inhibition, fold weaker than (8)” value in assay [2] is 7 fold. On type 1 InsP3R (InsP3R1), the IC50 stood at 380 nM.
